Results collected from several papers.
Lines come from different studies, so protocols differ.
Target: Mitogen-activated protein kinase kinase kinase 3 (MAP3K3, Homo sapiens, UniProt Q99759)
One construct used (Q99759 1-626): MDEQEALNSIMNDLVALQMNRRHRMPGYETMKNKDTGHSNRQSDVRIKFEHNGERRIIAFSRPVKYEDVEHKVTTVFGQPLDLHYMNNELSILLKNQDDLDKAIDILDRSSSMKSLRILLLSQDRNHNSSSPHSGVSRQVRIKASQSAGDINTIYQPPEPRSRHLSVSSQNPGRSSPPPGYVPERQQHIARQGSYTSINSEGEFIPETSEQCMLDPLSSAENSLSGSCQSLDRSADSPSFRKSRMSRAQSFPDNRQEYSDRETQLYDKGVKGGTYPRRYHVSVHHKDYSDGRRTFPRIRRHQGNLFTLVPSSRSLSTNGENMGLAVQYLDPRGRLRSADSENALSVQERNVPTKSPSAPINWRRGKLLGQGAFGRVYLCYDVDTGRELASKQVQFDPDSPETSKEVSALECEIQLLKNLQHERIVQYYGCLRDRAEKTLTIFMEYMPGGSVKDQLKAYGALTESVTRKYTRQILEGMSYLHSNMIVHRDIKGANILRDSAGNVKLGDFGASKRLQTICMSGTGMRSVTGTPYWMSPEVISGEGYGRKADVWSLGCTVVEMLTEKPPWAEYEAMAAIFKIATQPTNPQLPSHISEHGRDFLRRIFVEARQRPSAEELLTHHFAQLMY

CCOc1cc(-c2nncn2C)ccc1Nc1ncc2cc(C)nc(NCC(C)(C)C)c2n1 gave an inhibition of at most 15% (cell-free assay, TR-FRET; 1 µM).
CC(C)(C)c1nc(-c2cccc(NS(=O)(=O)c3c(F)cccc3F)c2F)c(-c2ccnc(N)n2)s1 gave a remaining activity of 96% (enzyme activity, inhibitor, radiometric; 1 µM).
C[C@@H]1CN(c2cc(-c3n[nH]c4ccc(OC5(C)CC5)cc34)ncn2)C[C@H](C)O1 has a remaining binding of 64% (cell-free assay, competition with immobilised ligand; 0.1 µM).
N#CCCc1ccc2c(c1)-c1[nH]c3ccc([N+](=O)[O-])cc3c1CC(=O)N2 gave a remaining signal of 83.3% (cell-free assay; 0.5 µM).
For COc1cc(Cl)c(C(=O)N[C@@H](CN[C@H]2CC[C@@H](N)CC2)Cc2ccc(C#N)cc2)cc1-c1ccc(CN[C@H](C)c2ccc(C)cc2)o1, the remaining activity was 95% (enzyme activity, inhibitor; 1 µM).
For Cn1cc(Cl)c2c(Oc3c(F)cc(Nc4cc(Cl)nc(N)n4)cc3F)ccnc21, the remaining binding was 90% (cell-free assay, competition with immobilised ligand; 0.1 µM).
For Nc1ncnc2occ(-c3ccc(NC(=O)Nc4cc(C(F)(F)F)ccc4F)cc3)c12, the remaining signal was 4.3% (cell-free assay, inhibitor; 20 µM).
CCS(=O)(=O)c1cc2cc(C[C@@](O)(CC(C)(C)c3ccc(F)cc3C(N)=O)C(F)(F)F)[nH]c2cn1 has a remaining binding of 90% (cell-free assay, competition with immobilised ligand; 1 µM).
The activity vs control of Cc1ccc(C(=O)NCc2ccsc2)cc1C#Cc1cn(C(C)C)c2ncnc(N)c12 is reported as 70% (enzyme activity, inhibitor; 1 µM).
O=C(Nc1cnn(-c2csc(C(=O)NC3COC3)c2)c1)Nc1c(F)cccc1Cl gave a remaining activity of 81.9% (enzyme activity, inhibitor; 5 µM).
For COc1cc(Nc2c(C#N)cnc3cc(OCCCN4CCN(C)CC4)c(OC)cc23)c(Cl)cc1Cl, the remaining signal was 11.8% (cell-free assay; 0.5 µM).
With C[C@H](c1ccc(F)cc1)N(Cc1cccc(C(=O)O)c1)C(=O)c1cnc2ccccc2c1 the remaining binding was 100% (cell-free assay, competition with immobilised ligand; 1 µM).
COc1cc2c(N3CCN(C(=O)Nc4ccc(OC(C)C)cc4)CC3)ncnc2cc1OCCCN1CCCCC1 gave a remaining signal of 106% (cell-free assay; 0.5 µM).
With CN(c1ccnc(CNc2nc(Nc3ccc4c(c3)CC(=O)N4)ncc2C(F)(F)F)n1)S(C)(=O)=O the remaining binding was 44% (cell-free assay, competition with immobilised ligand; 1 µM).
For O=C1NC(=O)c2cc(Nc3ccc(F)cc3)c(Nc3ccc(F)cc3)cc21, the remaining signal was 102% (cell-free assay; 0.5 µM).
With COc1ccc(F)cc1C(=O)NCc1ccc(-c2nn([C@@H](C)C(F)(F)F)c(N)c2C(N)=O)cc1 the inhibition was -38.5% (target engagement in cells, inhibitor, chemoproteomics; 10 µM).
